Laboratory results as given in PubChem BioAssay.
Activity calls are given as the source filed them.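 How the source made its calls, unless noted: active means inhibition at or above 50% at 10 µM; inactive means inhibition below 50%.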

How the values were obtained:
[1] = inhibitors of TNFa-induced NFkB p65 translocation, primary screen, imaging, HUVEC, MLSMR starter and 10KST1 sets (AID 438;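 active means inhibition above 20% together with a positive visual image hit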;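 further: compound added about 3h40 before a 20 min TNFalpha stimulation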;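 on inhibition: signal is the nuclear over cytoplasmic p65 intensity ratio per well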); details: HUVEC TNFa-induced p65 nuclear translocation; cell count: measured here: nuclei count (cytotoxicity indicator), at 2.08 µM; inhibition: at 2 µM, stronger effect = higher value, 0% TNFa-plus-vehicle, 100% no-TNFa wells
[2] = inhibitors of mutant huntingtin aggregation, primary screen, imaging, exon1htt(103Q)mCFP cells, high-content imaging (AID 483;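 active means visual image review flags a hit and inhibition of aggregation exceeds 20%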;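 further: compound exposure lasted 3 days before fixation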;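 on nuclei count: percent of the per-plate median nuclei count of sample wells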); details: exon1htt(103Q)mCFP cell line, aggregate imaging, at 2 µM; inhibition of aggregation: stronger effect = higher value; nuclei count: measured here: cell count, toxicity
[3] = inhibitors of E-selectin induction by TNFa, primary screen, imaging, HUVEC, immunofluorescence, MLSMR starter and 10KST1 sets (AID 487;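 active means visually confirmed hit in the image check and inhibition above 20%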;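 on inhibition: signal is fraction of cell area covered by stained E-selectin grains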;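 on nuclei count: 100% = median nuclei count of all wells on the same plate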); details: HUVEC TNFalpha-induced E-selectin immunofluorescence imaging, at 2 µM; inhibition: stronger effect = higher value; nuclei count: measured here: cell number, toxicity
[4] = target: Voltage-gated potassium channel subunit beta-2 (Rattus norvegicus) (UniProt P62483); test: KvBeta enzyme negative modulators, primary screen, biochemical, NADPH fluorescence (AID 622;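 active means fluorescence slope higher than the sample average by over 3 SD, cut at about -0.22 in these data, passing the limit was not always enough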;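 further: slope of raw intensity against log time taken from 70 to 1610 s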); details: recombinant KvBeta, 4-cyanobenzaldehyde reduction, at 10 µM, stronger effect = higher value
Chain of Voltage-gated potassium channel subunit beta-2 (Rattus norvegicus) (P62483 whole entry, looked up): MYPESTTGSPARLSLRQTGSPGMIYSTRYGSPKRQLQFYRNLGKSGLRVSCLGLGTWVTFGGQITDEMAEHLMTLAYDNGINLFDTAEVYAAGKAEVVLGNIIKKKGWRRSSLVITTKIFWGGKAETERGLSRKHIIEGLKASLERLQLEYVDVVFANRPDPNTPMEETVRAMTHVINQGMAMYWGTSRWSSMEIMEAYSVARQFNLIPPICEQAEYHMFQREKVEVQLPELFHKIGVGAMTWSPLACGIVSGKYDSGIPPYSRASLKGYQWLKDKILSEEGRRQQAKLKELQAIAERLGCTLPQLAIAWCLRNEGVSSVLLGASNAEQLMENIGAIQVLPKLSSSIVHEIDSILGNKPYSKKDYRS

[5] = target: Voltage-gated potassium channel subunit beta-2 (Rattus norvegicus) (UniProt P62483); test: KvBeta positive modulators, primary screen, biochemical, NADPH fluorescence (AID 623;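 active means NADPH fluorescence slope more negative than the mean of all samples by about 3 SD, 99.7% confidence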;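 further: fluorescence intensity change per second fitted from 20 to 320 s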); details: Recombinant KvBeta, NADPH fluorescence decrease slope, 10 min; at 10 µM; stronger effect = lower value
[6] = target: Muscarinic acetylcholine receptor M4 (Homo sapiens) (UniProt P08173); test: compounds altering M4/GIRK thallium flux, either direction, primary screen, M4 allosteric agonist project, cell-based, HEK293 M4/GIRK, BTC-AM (AID 625;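 active means fluorescence slope after compound addition differing from the mean of all tested samples at 99.7% confidence, mostly higher but some lower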;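 further: thallium influx through GIRK channels coupled to M4 in HEK293 cells with BTC-AM dye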); details: at 10 µM, actives lie on both sides
Chain of Muscarinic acetylcholine receptor M4 (Homo sapiens) (P08173 whole entry, looked up): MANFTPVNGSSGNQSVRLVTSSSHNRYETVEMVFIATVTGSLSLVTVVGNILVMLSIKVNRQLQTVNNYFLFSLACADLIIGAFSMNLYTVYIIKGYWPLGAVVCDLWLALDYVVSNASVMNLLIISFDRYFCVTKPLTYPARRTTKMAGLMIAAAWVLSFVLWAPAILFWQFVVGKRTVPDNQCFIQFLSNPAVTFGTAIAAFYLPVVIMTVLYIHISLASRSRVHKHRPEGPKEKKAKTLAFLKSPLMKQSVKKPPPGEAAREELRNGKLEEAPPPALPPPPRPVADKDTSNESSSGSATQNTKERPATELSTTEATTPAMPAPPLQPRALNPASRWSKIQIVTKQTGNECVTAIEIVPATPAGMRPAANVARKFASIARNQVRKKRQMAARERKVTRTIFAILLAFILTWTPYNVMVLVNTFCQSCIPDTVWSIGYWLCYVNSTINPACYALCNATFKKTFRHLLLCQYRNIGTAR
Outline: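 System: HEK293 cells with M4 receptor and GIRK channels | Incubation: Cells overnight at 37 °C, BTC-AM loading 1 h, reads 2 min total | Technique: Kinetic BTC-AM fluorescence sampled at 1 Hz, 10 s pre-addition baseline | Measure: Post-addition slope, 15–24 s, of baseline-normalized fluorescence | Control set: Carbachol positive, DMSO negative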

[7] = inhibitors of Sendai virus-induced IRF3 signaling, primary screen, TLR/RLR signaling modifier project, cell-based, Sendai virus stimulus, luciferase, 10K MLSCN set (AID 602276); details: HEK293 RL24 IRF3 luciferase reporter, at 10 µM, stronger effect = higher value;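 further: firefly luciferase from ISG56 promoter only with Renilla not read in this screen; 0% = Sendai virus plus DMSO and 100% = medium plus DMSO without virus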
[8] = inhibitors of poly I:C-induced TLR3 signaling, primary screen, cell-based, poly I:C stimulus, luciferase, 10K MLSCN set (AID 602277;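 active means inhibition of the reporter signal at or above 50%; inactive means inhibition below 50%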); details: HEK293-TLR3 RL24 IRF3 luciferase reporter, at 10 µM, stronger effect = higher value

SMILES	cell count [1]	inhibition [1]	inhibition of aggregation [2]	nuclei count [2] [%]	inhibition [3]	nuclei count [3] [%]	fluorescence slope [4]	NADPH fluorescence slope [5]	fluorescence slope [6]	inhibition [7]	inhibition [8]
CCC(=O)Nc1ccc(F)c(Cl)c1	292	1.5% (inactive)	7.9% (inactive)	108	-76% (inactive)	124	-0.538 (inactive)	9.9e-07 (inactive)	0.0059 (inactive)	21.2% (inactive)	13.9% (inactive)
CCOC(=O)Nc1c(C(=O)OC)[nH]c2cccc(OC)c12	526	-0.5% (inactive)	-15.7% (inactive)	109	-32.4% (inactive)	126	-0.478 (inactive)	3e-05 (inactive)	0.00517 (inactive)	-7.18% (inactive)	-3.25% (inactive)
CN(C(=O)CSc1nc2c(c(=O)[nH]1)CCCC2)C1CCCCC1	820	-0.9% (inactive)	-33.2% (inactive)	117	-253% (inactive)	120	-0.504 (inactive)	4e-05 (inactive)	0.00553 (inactive)	4.83% (inactive)	18.3% (inactive)
Cc1nnc(C)c2c(C)n(-c3ccc(Br)cc3)c(C)c12	305	2.5% (inactive)	-3.9% (inactive)	104	-47.7% (inactive)	111	-0.497 (inactive)	-4.6e-05 (inactive)	0.00472 (inactive)	18% (inactive)	27.9% (inactive)
C=C(C)CSc1nnc(-c2cccc(S(=O)(=O)N(C)C)c2)n1-c1cc(OC)ccc1OC	712	-12.2% (inactive)	31.2% (active)	123	-12.6% (inactive)	107	-0.576 (inactive)	4e-05 (inactive)	0.00586 (inactive)	18.8% (inactive)	34.6% (inactive)
CCc1ccc(NS(=O)(=O)c2cccs2)cc1	421	4.3% (inactive)	-18.3% (inactive)	105	-82% (inactive)	109	-0.634 (inactive)	3e-06 (inactive)	0.00357 (inactive)	-6.86% (inactive)	-9.13% (inactive)
C=C(c1ccc(O)cc1)c1ccc(O)cc1	447	-0.5% (inactive)	-1.6% (inactive)	123	-75% (inactive)	205	-0.37 (inactive)	1.7e-05 (inactive)	0.00598 (inactive)	13.9% (inactive)	16.6% (inactive)
Cc1ccc(-c2csc3nnc(SCC(=O)NCc4ccco4)n23)cc1	656	5.2% (inactive)	-2.5% (inactive)	101	-76.9% (inactive)	94.1	-0.556 (inactive)	-2.1e-05 (inactive)	0.00536 (inactive)	17.2% (inactive)	19.3% (inactive)
CCN(CC)c1ccc(NC(=O)c2[nH]c(C)c(C(C)=O)c2C)c(C)c1	911	7.1% (inactive)	8.4% (inactive)	109	-105% (inactive)	136	-0.555 (inactive)	-3.3e-05 (inactive)	0.00732 (inactive)	2.56% (inactive)	-8.53% (inactive)
Cc1csc(NC(=O)c2cccc(S(=O)(=O)N3CCCCC3)c2)n1	352	7.4% (inactive)	-9.9% (inactive)	96.8	-30.5% (inactive)	109	-0.587 (inactive)	-3e-05 (inactive)	0.00964 (inactive)	-5.34% (inactive)	16.9% (inactive)
Cc1nc(N2CCOCC2)[nH]c(=O)c1CCC(C)C	417	-3.4% (inactive)	6.3% (inactive)	107	28.7% (inactive)	57.6	-0.4 (inactive)	2.6e-05 (inactive)	0.0057 (inactive)	15.6% (inactive)	21.2% (inactive)
Cc1cc(=O)[nH]c2c1cnn2Cc1ccccc1	270	3.9% (inactive)	13.6% (inactive)	79.2	-37.7% (inactive)	104	-0.483 (inactive)	-6.1e-05 (inactive)	0.00447 (inactive)	13.7% (inactive)	15.7% (inactive)
CN1CCCC(OC(=O)COc2ccc(Br)cc2)C1 (centres undefined)	430	-3.5% (inactive)	2.1% (inactive)	97	-63.5% (inactive)	87.2	-0.489 (inactive)	0.000124 (inactive)	0.0054 (inactive)	-9.52% (inactive)	-1.12% (inactive)
Cc1nc(NCCNC(=O)c2ccco2)c2c(C)c(C)sc2n1	803	-4.2% (inactive)	-8.7% (inactive)	136	-34.1% (inactive)	117	-0.548 (inactive)	1.6e-05 (inactive)	0.00498 (inactive)	12.1% (inactive)	6.83% (inactive)
O=C(/C=N/O)Nc1cccnc1	351	-10.2% (inactive)	17.5% (inactive)	86	57.2% (inactive)	98.5	-0.552 (inactive)	-2.2e-05 (inactive)	0.00502 (inactive)	21.9% (inactive)	26.5% (inactive)
Cc1cc(NC(=O)COC(=O)c2cccc(S(=O)(=O)N3CCOCC3)c2)no1	457	-26.1% (inactive)	10.5% (inactive)	106	67.8% (active)	64.5	-0.471 (inactive)	1.8e-05 (inactive)	0.00706 (inactive)	12.1% (inactive)	24.4% (inactive)
O=C1c2oc3ccccc3c(=O)c2C(c2ccccn2)N1Cc1ccccc1 (centres undefined)	440	-8.7% (inactive)	1.8% (inactive)	106	-49.4% (inactive)	125	-0.563 (inactive)	-9.3e-06 (inactive)	0.00477 (inactive)	-16.4% (inactive)	-22.3% (inactive)
O=C(Nc1nncs1)c1ccccc1NS(=O)(=O)c1cccs1	326	21.9% (inactive)	5.1% (inactive)	111	-44.6% (inactive)	108	-0.0751 (inactive)	-1.1e-05 (inactive)	0.00575 (inactive)	-6.81% (inactive)	-4.84% (inactive)
O=C(CSc1nnnn1Cc1ccccc1)Nc1ccc2c(c1)OCO2	551	-10.7% (inactive)	10% (inactive)	92.1	-1% (inactive)	93.6	-0.257 (inactive)	-9.5e-06 (inactive)	0.00493 (inactive)	1.63% (inactive)	2.13% (inactive)
